Values after ≈ are worked out from the molar mass of the structure shown.

The results in this text go back to ChEMBL document CHEMBL3817745, “Structure-Activity Relationship for the 4(3H)-Quinazolinone Antibacterials” (J Med Chem, 2016).

Series [1] relates to Staphylococcus aureus. The series is described as follows: Antibacterial activity against methicillin-susceptible Staphylococcus aureus ATCC 29213 incubated for 16 to 20 hrs by microdilution method. The format is functional.
Series [2] relates to Mus musculus. The series is described as follows: AUC (0 to last) in ICR mouse peritonitis model infected with methicillin resistant Staphylococcus aureus ATCC 27660 at 20 mg/kg, iv administered as single dose measured up to 8 hrs by UPLC analysis. The settings on record: in vivo. The format is ADME, organism-based. Also on record: dose 20 mg/kg, time 0 - last, route intravenous. The method, boiled down: (§1)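 Fast PK: female ICR mice (n = 2 per time point) given single tail-vein iv injection at 5, 10 or 20 mg/kg in 25% DMSO/65% propylene glycol/10% water (2.5, 5 or 10 mg/mL); terminal cardiac blood at 5 min, 40 min, 2, 4, 8 h; plasma analysed by UPLC with internal standard calibration.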

For the next series, the system named is HepG2. The series is described as follows: Cytotoxicity against human HepG2 cells incubated for 16 hrs by XTT assay. The format is cell-based. Particulars: HepG2, 16 h. The method, boiled down: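 HepG2 cells were tested with an XTT viability read-out, in triplicate. IC50 was obtained by nonlinear regression.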
A general note: Tetrazolium assays rely on reduction of a dye to a coloured formazan, in cell work by metabolically active cells.

The nature of series [3]: Hemolytic activity against human RBC at 64 ug/ml relative to control. The series is classed as ADME, cell-based, Erythrocyte. The settings on record: erythrocyte. The method, boiled down: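 Hemolysis was measured at a fixed 64 μg/mL on a 10% red-cell suspension from heparinized human blood. Triton-X served as the positive control, and results are given as percent hemolysis.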

Series [4] concerns Staphylococcus aureus. The series is described as follows: Antibacterial activity against mecA-positive methicillin/oxacillin/tetracycline-resistant Staphylococcus aureus ATCC 27660 incubated for 16 to 20 hrs by microdilution method. The series is classed as functional. A general note: Broth dilution looks for growth in wells or tubes with falling amounts of substance.
For series [5], the system named is Staphylococcus aureus. The series is described as follows: Antibacterial activity against mecA-positive multidrug resistant Staphylococcus aureus COL NRS100 incubated for 16 to 20 hrs by microdilution method. The series is classed as functional.
In series [6] the test system is Staphylococcus aureus. The series is described as follows: Antibacterial activity against mecA-positive multidrug resistant Staphylococcus aureus NRS120 incubated for 16 to 20 hrs by microdilution method. The series is classed as functional.
Series [7] deals with Staphylococcus aureus. The series is described as follows: Antibacterial activity against vancomycin/methicillin-resistant Staphylococcus aureus VRS1 clinical isolate incubated for 16 to 20 hrs by microdilution method. The series is classed as functional.
Series [8] relates to Staphylococcus aureus. The series is described as follows: Antibacterial activity against vancomycin/methicillin-resistant Staphylococcus aureus VRS2 clinical isolate incubated for 16 to 20 hrs by microdilution method. The format is functional.
The test system of series [9] is Staphylococcus epidermidis. The series is described as follows: Antibacterial activity against Staphylococcus epidermidis ATCC 35547 incubated for 16 to 20 hrs by microdilution method. The series is classed as functional. The method, boiled down: (§2)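 CLSI broth microdilution. 2-fold serial dilutions were made in cation-adjusted Mueller–Hinton broth, with 5% lysed horse blood added for Streptococcus strains, in triplicate. Inoculum 5×10^5 CFU/mL. Plates incubated 36 °C for 16–20 h. MIC taken as the lowest concentration visibly inhibiting growth.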

For series [10], the system named is Staphylococcus haemolyticus. The series can be described thus: Antibacterial activity against Staphylococcus haemolyticus ATCC 29970 incubated for 16 to 20 hrs by microdilution method. The series is classed as functional.
The test system of a further series is Streptococcus oralis. The series is described as follows: Antibacterial activity against Streptococcus oralis ATCC 9811 incubated for 16 to 20 hrs by microdilution method. The series is classed as functional. The method, boiled down: as §2
Another series deals with Streptococcus pyogenes. The series can be described thus: Antibacterial activity against Streptococcus pyogenes ATCC 49399 incubated for 16 to 20 hrs by microdilution method. The format is functional. The method, boiled down:
as §2

A further series deals with Bacillus cereus. The series is described as follows: Antibacterial activity against Bacillus cereus ATCC 13061 incubated for 16 to 20 hrs by microdilution method. The format is functional. The method, boiled down:
as §2

The subject of another series is Bacillus licheniformis. The series can be described thus: Antibacterial activity against Bacillus licheniformis ATCC 12759 incubated for 16 to 20 hrs by microdilution method. The series is classed as functional. The method, boiled down:
as §2

Series [11] relates to Enterococcus faecalis. The series can be described thus: Antibacterial activity against methicillin-susceptible Enterococcus faecalis ATCC 29212 incubated for 16 to 20 hrs by microdilution method. The format is functional. The method, boiled down:
as §2

In series [12] the test system is Enterococcus faecalis. The series can be described thus: Antibacterial activity against vancomycin-resistant Enterococcus faecalis 99 clinical isolate incubated for 16 to 20 hrs by microdilution method. The format is functional.
In another series the test system is Enterococcus faecium. The series can be described thus: Antibacterial activity against Enterococcus faecium NCTC 7171 incubated for 16 to 20 hrs by microdilution method. The format is functional. The method, boiled down:
as §2

The test system of a further series is Klebsiella pneumoniae. The series is described as follows: Antibacterial activity against Klebsiella pneumoniae ATCC 700603 incubated for 16 to 20 hrs by microdilution method. The series is classed as functional. The method, boiled down:
as §2

In the next series the test system is Acinetobacter baumannii. The series is described as follows: Antibacterial activity against Acinetobacter baumannii ATCC 17961 incubated for 16 to 20 hrs by microdilution method. The format is functional. The method, boiled down: as §2
In a further series the test system is Pseudomonas aeruginosa. The series is described as follows: Antibacterial activity against Pseudomonas aeruginosa […] incubated for 16 to 20 hrs by microdilution method. The format is functional. The method, boiled down: as §2
The subject of a further series is Escherichia coli. The series is described as follows: Antibacterial activity against Escherichia coli ATCC 25922 incubated for 16 to 20 hrs by microdilution method. The format is functional. The method, boiled down: as §2
For a further series, the system named is Klebsiella aerogenes. The series is described as follows: Antibacterial activity against Enterobacter aerogenes ATCC 35029 incubated for 16 to 20 hrs by microdilution method. The format is functional. The method, boiled down: as §2
The test system of series [13] is Mus musculus. The series can be described thus: AUC (0 to last) in ICR mouse peritonitis model infected with methicillin resistant Staphylococcus aureus ATCC 27660 at 5 mg/kg, iv administered as single dose measured up to 8 hrs by UPLC analysis. The format is ADME, organism-based. Also noted: dose 5 mg/kg, route intravenous, time 0 - last. Particulars: in vivo. The method, boiled down:
as §1

Series [14] in a line: Ratio of IC50 for human HepG2 cells to MIC for methicillin-susceptible Staphylococcus aureus ATCC 29213. The method, boiled down:
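HepG2 XTT cytotoxicity in triplicate, IC50 by nonlinear regression, divided by broth-microdilution MIC for ATCC 29213.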

A short description of series [15]: Ratio of hemolytic concentration for human RBC to MIC for methicillin-susceptible Staphylococcus aureus ATCC 29213.

In the case of `O=C(O)c1cccc(-n2c(/C=C/c3ccc(F)cc3)nc3ccccc3c2=O)c1`, the MIC against Staphylococcus aureus [1] was determined as 1 µg/mL (≈ 2.59 µM); against Staphylococcus aureus [4], 2 µg/mL (≈ 5.18 µM); in the series with Staphylococcus aureus [5], 8 µg/mL (≈ 20.7 µM); against Staphylococcus aureus [6] it was 8 µg/mL (≈ 20.7 µM); against Staphylococcus aureus [7], 8 µg/mL (≈ 20.7 µM); against Staphylococcus aureus [8], 1 µg/mL (≈ 2.59 µM). In addition, the minimal inhibitory concentration (MIC) is 0.125 µg/mL (≈ 0.324 µM) in series [9]; 0.25 µg/mL (≈ 0.647 µM) in series [10]; 128 µg/mL (≈ 331 µM) with Streptococcus oralis; 128 µg/mL (≈ 331 µM) in the series on Streptococcus pyogenes; more than 128 µg/mL with Bacillus cereus; more than 128 µg/mL against Bacillus licheniformis. In addition, the MIC against Enterococcus faecalis [11] was more than 128 µg/mL; in the series on Enterococcus faecalis [12], more than 128 µg/mL; against Enterococcus faecium it was more than 128 µg/mL; with Klebsiella pneumoniae, not below 16 µg/mL; in the series with Acinetobacter baumannii, not below 16 µg/mL; against Pseudomonas aeruginosa it was not below 16 µg/mL. Further, the MIC against Escherichia coli and in the series on Klebsiella aerogenes was not below 16 µg/mL in each case. This molecule also showed an AUClast in the series on Mus musculus [2] of 2560 µg·min/mL. This molecule also came in with an IC50 in the series with HepG2 of 95.5 µg/mL (≈ 247 µM). For the same molecule, the Activity in series [3] is listed as less than 1%.
For the molecule `O=c1c2ccccc2nc(/C=C/c2ccc(F)cc2)n1-c1cccc(O)c1`, the MIC is 0.25 µg/mL (≈ 0.698 µM) in the series on Staphylococcus aureus [1]; not below 8 µg/mL against Enterococcus faecium; not below 16 µg/mL in the series on Klebsiella pneumoniae; not below 16 µg/mL against Acinetobacter baumannii; not below 16 µg/mL against Pseudomonas aeruginosa; not below 16 µg/mL against Escherichia coli. In addition, the minimal inhibitory concentration (MIC) in the series on Klebsiella aerogenes was not below 16 µg/mL. Further, in the series on Mus musculus [13], the AUClast came out at 466 µg·min/mL. In addition, the IC50 in the series on HepG2 was 16.4 µg/mL (≈ 45.8 µM). Further, the Activity in series [3] was less than 1%. Also, the Ratio in [14] was more than 30; in series [15], more than 120.

Usually MIC stands for the lowest concentration found to suppress growth. In general, IC50 refers to the midpoint of a concentration-inhibition curve.
